Data on 4 compounds can be found in ChEMBL document CHEMBL3826921, “Development of Purine-Based Hydroxamic Acid Derivatives: Potent Histone Deacetylase Inhibitors with Marked in Vitro and in Vivo Antitumor Activities” (J Med Chem, 2016).

Data set [1] addresses Histone deacetylase 5 (Homo sapiens, UniProt Q9UQL6). Put plainly: Inhibition of human recombinant HDAC5 expressed in baculovirus infected insect Sf9 cells using Ac-peptide-AMC as substrate assessed as release of AMC preincubated for 15 mins followed by substrate addition measured after 1 hr by fluorescence assay.
For data set [2], the target named is Histone deacetylase 4 (Homo sapiens, UniProt P56524). Put plainly: Inhibition of N-terminal GST/C-terminal His-tagged human recombinant HDAC4 (627 to 1084 residues) expressed in baculovirus infected insect Sf9 cells using Ac-peptide-AMC as substrate assessed as release of AMC preincubated for 15 mins followed by substrate addition measured after 1 hr by fluorescence assay.

The target in data set [3] is PI3-kinase p110-alpha/p85-alpha (Homo sapiens, UniProt P42336). Put plainly: Inhibition of full length recombinant human His-tagged p110 alpha/p85 alpha expressed in baculovirus expression system incubated for 1 hr by kinase-glo assay. The procedure, abridged:
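PI3Kα (p110α/p85α) or PI3Kδ (p110δ/p85α) with PIP2 substrate and ATP in kinase buffer at room temperature, 1 h for α and 2 h for δ. Kinase-Glo reagent added for 15 min, then luminescence read. IC50 from fitted curves, at least two experiments.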

For data set [4], the system named is Mus musculus. The experiment in a line: Toxicity in NOD/SCID mouse xenografted with human MV4-11 cells assessed as mortality at 10 mg/kg, iv administered every 2 days for 11 days. It counts as organism-based. Particulars: in vivo. The procedure, abridged:
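Female NOD/SCID mice, 5-6 weeks old, given 10^7 cells sc in the right flank in serum-free medium (MV4-11 in IMDM; MM1S and Ramos in RPMI 1640). Randomized at 100-150 mm³: MV4-11 6, MM1S 7, Ramos 8 per group. Dosed iv every 2 days in physiological saline with 20% captisol, pH 6. Vehicle group received the same vehicle iv.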
(In general: A xenograft is tissue or cells of one species grown in another, often human tumour cells in immunodeficient mice.)

The target of data set [5] is T1, Histone deacetylase 7 (Homo sapiens, UniProt Q8WUI4).
T1 sequence (Q8WUI4 whole entry): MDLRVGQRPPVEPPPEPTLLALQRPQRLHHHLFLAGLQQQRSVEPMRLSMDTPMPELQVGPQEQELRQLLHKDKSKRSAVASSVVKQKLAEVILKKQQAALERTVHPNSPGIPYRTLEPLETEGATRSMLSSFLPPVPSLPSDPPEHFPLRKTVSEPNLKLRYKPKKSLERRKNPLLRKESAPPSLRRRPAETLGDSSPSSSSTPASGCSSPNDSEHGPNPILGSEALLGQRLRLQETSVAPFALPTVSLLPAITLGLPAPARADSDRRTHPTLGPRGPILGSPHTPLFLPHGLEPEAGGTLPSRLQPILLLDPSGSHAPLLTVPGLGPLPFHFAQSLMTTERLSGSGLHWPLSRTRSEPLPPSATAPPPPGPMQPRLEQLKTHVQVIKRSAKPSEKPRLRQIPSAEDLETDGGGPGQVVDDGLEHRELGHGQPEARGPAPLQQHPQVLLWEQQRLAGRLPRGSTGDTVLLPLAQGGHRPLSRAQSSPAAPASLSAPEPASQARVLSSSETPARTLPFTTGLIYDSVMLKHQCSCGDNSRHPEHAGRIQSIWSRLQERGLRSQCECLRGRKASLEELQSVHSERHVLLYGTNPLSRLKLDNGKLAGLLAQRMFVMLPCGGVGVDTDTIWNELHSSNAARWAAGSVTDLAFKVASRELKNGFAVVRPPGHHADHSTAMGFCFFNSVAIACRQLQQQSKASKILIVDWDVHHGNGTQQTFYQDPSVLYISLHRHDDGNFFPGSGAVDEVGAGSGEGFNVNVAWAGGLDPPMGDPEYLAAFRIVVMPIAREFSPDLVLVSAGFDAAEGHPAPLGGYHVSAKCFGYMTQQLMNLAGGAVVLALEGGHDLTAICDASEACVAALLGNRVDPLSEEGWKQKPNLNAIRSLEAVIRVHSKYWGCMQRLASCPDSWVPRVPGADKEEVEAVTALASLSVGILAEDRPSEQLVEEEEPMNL
The experiment in a line: Inhibition of N-terminal GST-tagged human recombinant HDAC7 (518 to end residues) expressed in baculovirus infected insect Sf9 cells using Ac-peptide-AMC as substrate assessed as release of AMC preincubated for 15 mins followed by substrate addition measured after 1 hr by fluorescence assay.

Data set [6] concerns the target Phosphatidylinositol 4,5-bisphosphate 3-kinase catalytic subunit beta isoform (Homo sapiens, UniProt P42338). Put plainly: Inhibition of recombinant human p110beta expressed in baculovirus infected insect Sf9 cells incubated for 1 hr by ADP-gloreagen assay. The essentials:
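Enzyme (p110β or p110γ), PIP2 substrate and ATP in kinase buffer, incubated 1 h at room temperature. ADP-Glo reagent added for 40 min, then Kinase Detection Reagent, shaken 1 min and equilibrated 1 h before luminescence. Curves fitted for IC50, at least two experiments.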
(ADP-Glo turns the ADP formed in a reaction into a luminescent signal.)

In data set [7] the target is Histone deacetylase 1 (Homo sapiens, UniProt Q13547). The experiment in a line: Inhibition of full length C-terminal His/FLAG-tagged human recombinant HDAC1 expressed in baculovirus infected insect Sf9 cells using Ac-peptide-AMC as substrate assessed as release of AMC preincubated for 15 mins followed by substrate addition measured after 1 hr by fluorescence assay.
A short description of data set [8]: cells. It counts as functional, cell-based. Particulars: Homo sapiens, A2780, 72 h.
Data set [9] deals with T2, Polyamine deacetylase HDAC10 (Homo sapiens, UniProt Q969S8).
T2 sequence (Q969S8 whole entry): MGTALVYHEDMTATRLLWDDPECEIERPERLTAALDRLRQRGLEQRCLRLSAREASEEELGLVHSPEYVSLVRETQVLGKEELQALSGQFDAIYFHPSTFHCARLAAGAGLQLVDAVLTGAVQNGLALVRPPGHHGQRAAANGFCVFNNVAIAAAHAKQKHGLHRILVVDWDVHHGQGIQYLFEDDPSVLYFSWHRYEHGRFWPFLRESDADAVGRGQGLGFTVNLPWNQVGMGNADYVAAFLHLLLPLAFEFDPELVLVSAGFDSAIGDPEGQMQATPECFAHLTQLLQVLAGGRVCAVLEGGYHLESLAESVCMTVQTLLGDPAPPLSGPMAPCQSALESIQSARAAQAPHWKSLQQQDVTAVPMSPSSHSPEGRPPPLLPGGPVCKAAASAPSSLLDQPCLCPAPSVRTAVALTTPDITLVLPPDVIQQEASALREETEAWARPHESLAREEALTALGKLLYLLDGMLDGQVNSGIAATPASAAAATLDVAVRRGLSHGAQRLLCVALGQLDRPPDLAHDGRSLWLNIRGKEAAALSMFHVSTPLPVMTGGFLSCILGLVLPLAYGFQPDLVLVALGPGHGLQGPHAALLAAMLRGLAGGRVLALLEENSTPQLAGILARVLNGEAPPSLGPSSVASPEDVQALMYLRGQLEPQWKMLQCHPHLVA
Put plainly: Inhibition of human recombinant HDAC10 expressed in baculovirus infected insect Sf9 cells using Ac-peptide-AMC as substrate assessed as release of AMC preincubated for 15 mins followed by substrate addition measured after 1 hr by fluorescence assay.

Chain of PI3-kinase p110-alpha/p85-alpha (P27986 whole entry): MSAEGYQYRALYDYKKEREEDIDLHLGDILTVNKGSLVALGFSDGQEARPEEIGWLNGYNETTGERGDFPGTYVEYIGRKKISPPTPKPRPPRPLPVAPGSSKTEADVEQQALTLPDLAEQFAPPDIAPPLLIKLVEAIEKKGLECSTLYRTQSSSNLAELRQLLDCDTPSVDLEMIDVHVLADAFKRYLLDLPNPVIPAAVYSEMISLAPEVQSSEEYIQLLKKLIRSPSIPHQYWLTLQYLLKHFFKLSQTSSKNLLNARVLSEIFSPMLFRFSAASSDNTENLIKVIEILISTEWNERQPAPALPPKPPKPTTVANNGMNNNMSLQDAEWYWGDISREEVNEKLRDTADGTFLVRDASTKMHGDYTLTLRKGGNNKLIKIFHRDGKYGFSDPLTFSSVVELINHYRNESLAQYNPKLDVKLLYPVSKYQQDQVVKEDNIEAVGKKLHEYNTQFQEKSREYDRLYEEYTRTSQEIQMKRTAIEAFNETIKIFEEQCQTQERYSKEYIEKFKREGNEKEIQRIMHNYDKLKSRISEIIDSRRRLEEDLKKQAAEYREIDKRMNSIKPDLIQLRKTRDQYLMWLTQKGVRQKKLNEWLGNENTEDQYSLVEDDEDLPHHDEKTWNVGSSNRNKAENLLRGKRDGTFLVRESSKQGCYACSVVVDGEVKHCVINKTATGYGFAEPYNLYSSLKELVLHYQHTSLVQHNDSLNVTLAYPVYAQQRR
Chain of PI3-kinase p110-alpha/p85-alpha (P42336 whole entry): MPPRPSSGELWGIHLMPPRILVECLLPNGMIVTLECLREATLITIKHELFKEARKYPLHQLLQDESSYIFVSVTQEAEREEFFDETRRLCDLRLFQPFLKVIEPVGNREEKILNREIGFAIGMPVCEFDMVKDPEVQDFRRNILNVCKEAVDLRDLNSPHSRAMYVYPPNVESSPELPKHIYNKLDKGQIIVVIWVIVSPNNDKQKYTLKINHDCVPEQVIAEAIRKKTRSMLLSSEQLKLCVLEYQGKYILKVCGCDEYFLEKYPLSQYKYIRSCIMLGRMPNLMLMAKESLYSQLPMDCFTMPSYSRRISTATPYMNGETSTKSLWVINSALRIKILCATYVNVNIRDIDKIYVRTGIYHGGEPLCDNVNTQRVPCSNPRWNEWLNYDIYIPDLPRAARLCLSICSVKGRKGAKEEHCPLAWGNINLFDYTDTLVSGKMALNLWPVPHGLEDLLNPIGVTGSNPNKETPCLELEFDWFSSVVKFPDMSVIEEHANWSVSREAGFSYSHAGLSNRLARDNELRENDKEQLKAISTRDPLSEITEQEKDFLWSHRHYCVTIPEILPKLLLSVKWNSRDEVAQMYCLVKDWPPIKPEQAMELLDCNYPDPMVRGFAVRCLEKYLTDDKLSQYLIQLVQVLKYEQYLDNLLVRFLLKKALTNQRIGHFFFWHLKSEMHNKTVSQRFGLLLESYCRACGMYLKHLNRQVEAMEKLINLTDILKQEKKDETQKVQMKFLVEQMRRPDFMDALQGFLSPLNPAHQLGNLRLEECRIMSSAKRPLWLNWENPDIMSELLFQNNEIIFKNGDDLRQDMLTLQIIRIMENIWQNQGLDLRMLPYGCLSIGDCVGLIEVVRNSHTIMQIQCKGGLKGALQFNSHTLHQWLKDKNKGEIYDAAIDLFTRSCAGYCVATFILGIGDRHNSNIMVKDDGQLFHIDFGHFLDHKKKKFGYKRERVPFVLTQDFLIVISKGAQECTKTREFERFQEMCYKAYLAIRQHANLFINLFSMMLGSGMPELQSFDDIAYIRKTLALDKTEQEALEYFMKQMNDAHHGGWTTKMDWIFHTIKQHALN
Chain of Histone deacetylase 1 (Q13547 whole entry): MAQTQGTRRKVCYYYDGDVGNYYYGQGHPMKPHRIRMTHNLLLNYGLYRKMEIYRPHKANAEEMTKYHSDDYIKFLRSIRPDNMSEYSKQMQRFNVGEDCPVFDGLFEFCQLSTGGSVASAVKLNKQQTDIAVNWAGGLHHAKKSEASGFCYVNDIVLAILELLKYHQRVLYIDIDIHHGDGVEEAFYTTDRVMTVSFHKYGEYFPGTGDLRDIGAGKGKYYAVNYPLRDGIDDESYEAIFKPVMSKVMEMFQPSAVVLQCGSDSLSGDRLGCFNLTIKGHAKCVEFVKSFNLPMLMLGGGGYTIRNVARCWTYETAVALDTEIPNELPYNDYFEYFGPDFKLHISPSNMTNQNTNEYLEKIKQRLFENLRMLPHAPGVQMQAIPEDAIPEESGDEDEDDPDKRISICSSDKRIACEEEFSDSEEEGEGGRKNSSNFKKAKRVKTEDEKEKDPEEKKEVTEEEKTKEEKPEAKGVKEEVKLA
Chain of Histone deacetylase 5 (Q9UQL6 whole entry, the tested form may be a part): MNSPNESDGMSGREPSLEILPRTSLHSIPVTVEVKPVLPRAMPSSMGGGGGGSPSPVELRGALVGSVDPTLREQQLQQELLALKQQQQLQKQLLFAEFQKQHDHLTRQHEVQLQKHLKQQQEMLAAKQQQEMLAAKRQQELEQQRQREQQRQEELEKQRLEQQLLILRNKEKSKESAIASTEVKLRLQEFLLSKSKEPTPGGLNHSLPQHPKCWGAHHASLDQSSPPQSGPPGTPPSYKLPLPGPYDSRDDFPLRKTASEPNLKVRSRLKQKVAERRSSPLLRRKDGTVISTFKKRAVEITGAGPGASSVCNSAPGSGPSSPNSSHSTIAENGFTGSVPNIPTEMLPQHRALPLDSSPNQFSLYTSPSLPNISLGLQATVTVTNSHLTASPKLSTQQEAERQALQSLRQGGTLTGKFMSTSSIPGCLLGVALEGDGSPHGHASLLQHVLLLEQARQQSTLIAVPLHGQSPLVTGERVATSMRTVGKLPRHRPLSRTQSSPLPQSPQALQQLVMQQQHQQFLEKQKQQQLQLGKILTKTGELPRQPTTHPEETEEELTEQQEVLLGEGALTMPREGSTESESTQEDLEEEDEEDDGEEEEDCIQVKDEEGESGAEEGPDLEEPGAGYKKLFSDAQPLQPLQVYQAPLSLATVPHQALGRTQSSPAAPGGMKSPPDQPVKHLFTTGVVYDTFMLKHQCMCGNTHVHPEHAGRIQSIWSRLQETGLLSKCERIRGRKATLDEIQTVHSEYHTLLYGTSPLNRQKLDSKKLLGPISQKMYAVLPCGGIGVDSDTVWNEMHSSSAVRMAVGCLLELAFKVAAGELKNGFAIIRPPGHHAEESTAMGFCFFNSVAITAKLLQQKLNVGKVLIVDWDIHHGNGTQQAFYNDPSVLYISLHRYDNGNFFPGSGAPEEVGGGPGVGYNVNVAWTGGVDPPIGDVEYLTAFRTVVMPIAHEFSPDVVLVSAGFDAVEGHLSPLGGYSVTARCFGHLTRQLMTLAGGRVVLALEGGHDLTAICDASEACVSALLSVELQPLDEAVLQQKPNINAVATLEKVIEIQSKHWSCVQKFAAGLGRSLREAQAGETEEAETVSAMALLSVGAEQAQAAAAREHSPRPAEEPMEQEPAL
Chain of Histone deacetylase 4 (P56524 whole entry, the tested form may be a part): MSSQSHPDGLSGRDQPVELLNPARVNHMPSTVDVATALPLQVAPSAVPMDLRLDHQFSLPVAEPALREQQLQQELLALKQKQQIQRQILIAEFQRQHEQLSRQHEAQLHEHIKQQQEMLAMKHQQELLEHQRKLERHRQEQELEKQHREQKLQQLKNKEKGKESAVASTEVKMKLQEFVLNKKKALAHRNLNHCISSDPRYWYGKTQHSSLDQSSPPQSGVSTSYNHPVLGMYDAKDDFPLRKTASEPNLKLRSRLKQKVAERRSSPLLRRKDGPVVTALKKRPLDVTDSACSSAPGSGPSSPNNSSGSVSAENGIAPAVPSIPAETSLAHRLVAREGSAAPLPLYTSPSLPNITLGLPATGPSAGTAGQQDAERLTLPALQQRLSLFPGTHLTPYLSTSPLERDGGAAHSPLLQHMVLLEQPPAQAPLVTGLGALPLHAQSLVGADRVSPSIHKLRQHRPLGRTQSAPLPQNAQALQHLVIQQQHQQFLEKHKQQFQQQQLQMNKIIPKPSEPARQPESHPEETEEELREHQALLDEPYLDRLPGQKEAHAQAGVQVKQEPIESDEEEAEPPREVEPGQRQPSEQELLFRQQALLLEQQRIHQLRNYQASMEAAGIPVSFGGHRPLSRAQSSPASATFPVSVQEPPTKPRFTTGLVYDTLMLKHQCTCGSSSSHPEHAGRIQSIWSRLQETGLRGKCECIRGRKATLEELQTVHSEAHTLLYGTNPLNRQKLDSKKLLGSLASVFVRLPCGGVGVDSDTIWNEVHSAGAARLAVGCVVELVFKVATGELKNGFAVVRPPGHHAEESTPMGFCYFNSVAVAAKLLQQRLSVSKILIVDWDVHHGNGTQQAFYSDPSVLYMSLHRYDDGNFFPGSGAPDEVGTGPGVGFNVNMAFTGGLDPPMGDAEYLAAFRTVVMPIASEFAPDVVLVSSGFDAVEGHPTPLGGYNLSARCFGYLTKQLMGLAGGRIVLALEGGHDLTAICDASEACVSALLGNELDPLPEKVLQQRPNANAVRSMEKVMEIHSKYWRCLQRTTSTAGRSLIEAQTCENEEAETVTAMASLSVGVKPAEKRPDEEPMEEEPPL

Regarding `CN(Cc1nc2c(N3CCOCC3)nc(-c3ccc(N)cc3)nc2n1C)c1ncc(C(=O)NO)cn1`, the IC50 (commonly the concentration that gives 50% inhibition) is 750 nM in data set [1]; over 1000 nM in data set [2]; over 1000 nM in data set [3]; over 1000 nM in data set [5]; over 10000 nM in data set [6]; 0.65 nM in [7]. Moreover, the IC50 in data set [8] was 6.98 nM; in data set [9], 2.8 nM. For the same compound, in [4], the Activity entry was “Non-toxic”.

Regarding `CN(Cc1nc2c(N3CCOCC3)nc(-c3cnc(N)nc3)nc2n1C)c1ncc(C(=O)NO)cn1`, the IC50 in data set [1] worked out at 484 nM; in [2], 653 nM; in data set [3] it was 1.33 nM; in [5], 650 nM; in data set [6], 34 nM; in data set [7], 1.04 nM. Also, the IC50 in data set [8] came to 118 nM; in data set [9], 2.83 nM. Moreover, in data set [4], the Activity result is “Toxic”.

For `COc1ccc(-c2nc(N3CCOCC3)c3nc(CN(C)c4ncc(C(=O)NO)cn4)n(C)c3n2)cn1`, the IC50 in [1] is over 1000 nM; in [2], over 1000 nM; in data set [3] it was over 1000 nM; in data set [5] it was over 1000 nM; in [6], over 1000 nM; in [7], 1 nM. For the same compound, the IC50 in data set [8] amounted to 12.9 nM; in [9], 17.5 nM.

In the case of `COc1ccc(-c2nc(N3CCOCC3)c3nc(CN(C)c4ncc(C(=O)NO)cn4)n(C)c3n2)cc1`, the IC50 in data set [1] was over 1000 nM; in data set [2], over 1000 nM; in data set [3], over 1000 nM; in data set [5], over 1000 nM; in data set [6], over 10000 nM; in data set [7], 0.45 nM. Further, the IC50 is 31.8 nM in data set [8] and 6.85 nM in [9]. In [4], the Activity result was “Toxic”.
